CHOP inhibitor = CHOP inhibition in unfolded protein response; CHO-K1 CHOP-promoter luciferase, tunicamycin-induced, 15-18 h; inhibition, % at 10 µM; 220,000 compounds, 3.8% hits; AID 2732;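 active = compounds that reduced the stress-induced luciferase reporter signal by more than about 70% of percent inhibition, limit read from the data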
L major viab = inhibitors of Leishmania major promastigote growth; AID 1063; Leishmania major promastigotes, resazurin fluorescence viability; inhibition, % at 10 µM; 200,000 compounds, 9% hits; in the data active = inhibition above about 50%;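 note: promastigotes grown with compound for 44 hours at 28 °C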
Autophagy HCS = alters autophagy in cells; MEF GFP-LC3 puncta imaging; test concentration mostly 10 µM; calls only at 10 µM (by protocol); 190,000 compounds, 0.98% hits;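 active = percentage of spot-positive cells more than 3 SD above its plate mean, without a fluorescence outlier flag or 80% toxicity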
bCat nuc transl = beta-catenin nuclear translocation modulation; nuclear translocation activity, % at 5 µM; 190,000 compounds, 0.3% hits; HeLa beta-catenin nuclear translocation, immunofluorescence imaging;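 active = nuclear translocation activity above 50% at 5 µM, with a well cell count of 50 or more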;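 note: per-cell ratio of nuclear to cytoplasmic median beta-catenin stain intensity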
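Assay system: human HeLa cells, native beta-catenin; doses: 5 µM primary, 0.02–20 µM confirmation; incubation: compound treatment 24 h, 37°C, 5% CO2; technique: fluorescence imaging of beta-catenin antibody stain plus DAPI; measure: % activation, nuclear-to-cytoplasmic median beta-catenin signal ratio per cell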
MT stabilize HCS = microtubule stabilizers in HeLa cells | HeLa tubulin immunostaining HCS, 24 h; share of cells brighter than vehicle mean+2SD | % tubulin-high responders, % at 10 µM | 200,000 compounds, 0.83% hits;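 active = plate Z-score above 3 for both tubulin-high and condensed-nucleus cell shares, with cell loss under 80%, at 10 µM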;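 note: anti alpha tubulin signal scored within the nucleus-defined area of each cell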
Dynein transport = blocks dynein driven cargo transport along microtubules; AID 1381; 220,000 compounds, 0.47% hits; 3617.4 mouse cells, GR-EGFP nuclear translocation imaging; test concentration mostly 20 µM; stimulated with dexamethasone, 1 µM; hits give low values; z-score, hits read low;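 active = plate z-score of nuclear minus cytoplasmic receptor signal below a set negative limit, without overly bright fluorescence or cell loss, cut at about -3.5 in these data, passing the limit was not always enough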;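 note: z-score of nuclear minus cytoplasmic ring GR-EGFP intensity difference per well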
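Buffer or medium: tet-free, stripped-serum medium; reagent: dexamethasone at 1.0 µM final, 30 min; incubation: 48 h induction, 1 h compound, 30 min dex at 37 °C; measured by: formaldehyde fixation, Hoechst nuclear stain, 10x automated fluorescence imaging; read-out: nuclear-to-cytoplasmic GR-EGFP distribution per well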
Of the large screens only hits and unclear results are named; the others gave an inactive call. Most compounds without a hit are left out; they make up all but 12% or so of the library.

CCOc1ccc(-c2[nH]ncc2Oc2ccccc2OCC)c(O)c1	CHOP inhibitor 80
CCOC(=O)Cn1c(=O)oc2cc(S(=O)(=O)Nc3cc(Cl)ccc3OC)ccc21	none (no result: bCat nuc transl)
Cn1nnnc1N=N/C(=N/Nc1ccccc1)c1ccccc1	CHOP inhibitor 70.5 (no result: L major viab, Autophagy HCS, MT stabilize HCS)
CCC(=O)Nc1nnc(-c2ccccn2)o1	none
COc1cc(/C=C/C(=O)OCC(=O)N2CCN(S(=O)(=O)c3ccc(C)cc3C)CC2)ccc1O	L major viab 98
CCN(CC)S(=O)(=O)c1cccc(NC(=O)c2cc(-c3cccs3)nn2-c2ccccc2)c1	L major viab 98
Cc1nnc(NC(=O)c2ccc(S(=O)(=O)N(C)Cc3ccccc3)cc2)o1	L major viab 77.2
CCOP(=O)(OCC)C(Nc1cccc(C(F)(F)F)c1)c1ccc(C)cc1 (centres undefined)	L major viab 58.6
Cc1scc(C(=O)N2CCN(c3ccc(Cl)cc3)CC2)c1C	none
COc1cc(/C=C2\SC(c3ccc(C)cc3)=NC2=O)cc(OC)c1O	L major viab 57
C=CCN(c1ccc(C(=O)Nc2ccc(C)c(C)c2)cc1)S(C)(=O)=O	L major viab 55
Cc1c(C(=O)N/N=C/c2ccc(-c3ccccc3[N+](=O)[O-])o2)sc(N)c1C#N	L major viab 71
CCOC(=O)CSc1nnc(Cn2nnc3ccccc32)n1-c1ccc(F)cc1	none (no result: L major viab, Autophagy HCS, MT stabilize HCS)
CCSC1=C(C#N)C2(CCCCC2)C(C#N)=C(N)N1	none
Cc1cccc(OCC(=O)N/N=C/c2cn[nH]c2-c2ccc(Cl)c(Cl)c2)c1	CHOP inhibitor 80
Cc1noc(C)c1COc1cccc(C(=O)NCc2cccc(Cl)c2)c1	L major viab 73
CCOc1cccc(/C=N/NC(=O)c2cc(-c3cccn3C)n[nH]2)c1O	L major viab 98
CC(C)Cn1cc(C(=O)N2CCOCC2)c2c3ccccc3n(C)c2c1=O	none
CC(=O)Nc1ccc(NC(=O)CCNS(=O)(=O)c2cccc3nsnc23)cc1	none
CCC(=O)NC(NC(=S)Nc1cccc2cccnc12)C(Cl)(Cl)Cl (centres undefined)	none
COCCCNCC(O)C(F)(F)F (centres undefined)	none
OC(CNCCC(c1ccccc1)c1ccccc1)COc1ccccc1 (centres undefined)	CHOP inhibitor 74
OCC1(CC2CCCCO2)CCN(C/C=C/c2ccccc2)CC1 (centres undefined)	L major viab 89
COc1ccccc1[C@@H]1C(c2cccc(C)c2)=NN(c2ccccc2)[C@H]1C(=O)N1CCOC1=O	none (no result: bCat nuc transl)
Cc1ccc(CSCc2nnc(SCC(=O)N3CCN(c4ccccc4)CC3)n2C)cc1	none (no result: bCat nuc transl)
S=C(NCc1ccco1)N1CCN(C/C=C/c2ccccc2)CC1	L major viab 77
CCCCCCP(=O)(O)c1ccccc1	none
CS(=O)c1ccccc1-c1nc(-c2cc(C(F)(F)F)cc(C(F)(F)F)c2)no1 (centres undefined)	CHOP inhibitor 82
Cc1cccc(OCCCCNCc2ccccc2)c1	L major viab 89.3
N#Cc1ccc(-c2ccc(OCC(=O)NCCc3ccccc3)cc2)cc1	none
Cc1ccc(NC(=O)Nc2ccc(F)cc2)cc1Cl	none
c1ccc(-n2ncc3c(NCc4ccc5c(c4)OCO5)ncnc32)cc1	none
CSC1=NCCN1C(=O)c1ccc2c(c1)OCO2	none
CCc1nnc(NC(=O)CSc2nnc(-c3ccccc3OC)n2-c2ccc(C)cc2)s1	L major viab 57
CN(C)CCOC(=O)C12CC3(C)CC(C)(CC(C)(C3)C1)C2	CHOP inhibitor 94
CCOC(=O)Cc1c(C)nc2c(-c3ccc(Cl)cc3)c(C)[nH]n2c1=O	L major viab 95 (no result: bCat nuc transl)
Fc1ccccc1CNc1cc(Cl)cc(Cl)c1	CHOP inhibitor 90
Fc1ccc(N2CCN(c3nc(CN4CCOCC4)nc4scc(-c5ccccc5)c34)CC2)cc1	L major viab 67
CCn1cc(C(=O)NCc2ccc3c(c2)OCO3)c(=O)c2cc(F)c(N3CCN(C)CC3)cc21	L major viab 79 (no result: CHOP inhibitor)
COc1cccc(C2=CC(c3ccc(N(C)C)cc3)n3ncnc3N2)c1 (centres undefined)	none (no result: bCat nuc transl)
COc1cccc(OCC(O)CN2CCC(Cc3ccccc3)CC2)c1 (centres undefined)	L major viab 95
Cn1c(=O)c2c(nc(CN3CCc4ccccc4C3)n2CCc2ccccc2)n(C)c1=O	none (no result: CHOP inhibitor, bCat nuc transl)
COc1ccc(NC(=O)CSc2nc3ccccc3c(=O)n2Cc2cccs2)c(OC)c1	none
COc1ccc(Cc2nnc(NC(=O)CSc3ccccc3)s2)cc1OC	L major viab 51
CC1(C)CC(O)(CCNCc2ccc3c(c2)OCO3)CCO1 (centres undefined)	L major viab 83
COc1ccc(C/C(N)=N/OC(C)=O)cc1OC	none
CCN1C(=O)CSC1=NC1C2CC3CC(C2)CC1C3 (centres undefined)	CHOP inhibitor 76
CCn1c(/N=C/c2c[nH]c3ccccc23)nc2ccccc21	none
Cc1ccc2c(c1)c1c(n2CC(O)Cn2c(C)nc3ccccc32)C(=O)CCC1 (centres undefined)	none
CC1(C)Cc2c(sc3[nH]c(=S)[nH]c(=O)c23)CO1	none
CC1N(C)c2cccc3cccc(c23)N1C	none
CCc1ccc(NC(=O)CNS(=O)(=O)c2c(C)noc2C)cc1	none
Cc1ccc(S(=O)(=O)Nc2ccccc2-c2ccccc2)cc1	Autophagy HCS active, bCat nuc transl 62, MT stabilize HCS 36
COc1ccc(CCn2c3c(c(=O)[nH]c2=O)C(NC(=O)c2cccs2)(C(F)(F)F)C(=O)N3)cc1OC (centres undefined)	none
CCOC(=O)N1CCN(C(=O)CSc2nnc(-c3ccc(C(C)(C)C)cc3)o2)CC1	Autophagy HCS active
CC1=CC(C)(C)Nc2ccc(OC(=O)C(C)N3C(=O)c4ccccc4C3=O)cc21 (centres undefined)	L major viab 101
CC[n+]1c(C)cc(C)n1-c1ccccc1	none
Cc1ccc(C(=O)O/N=C/c2c(Cl)n(C)c3ccccc23)cc1	none (no result: bCat nuc transl)
O=S(=O)(c1ccc(Cl)cc1)N1CCN(Cc2ccc(O)c3ncccc23)CC1	L major viab 98.1
Cc1ccc(C)n1-c1ccc(C(=O)NC2CCN(Cc3ccccc3)CC2)cc1	L major viab 81 (no result: bCat nuc transl)
CNC(=O)c1nn(-c2ccc(Cl)cc2)ccc1=O	none
Cc1ccc(-c2nnc(Nc3ccc(CC(N)=O)cc3)c3ccccc23)cc1	none
COC(=O)c1ccc(Cn2nc(C)c(Cl)c2C)o1	none
CCNC(=S)N(CCc1c(C)[nH]c2ccc(C)cc12)Cc1cc(OC)c(OC)c(OC)c1	none
CCOC(=O)c1c(C)n2c3c(cc(C)cc13)CCC2	none

Screening results from PubChem BioAssay.
